In ChEMBL document CHEMBL1938234, “Cytotoxic and antimalarial azaphilones from Chaetomium longirostre” (J Nat Prod, 2011):

Tests used:
[1] = tested on: Plasmodium falciparum; assay: Antimalarial activity against multidrug-resistant Plasmodium falciparum K1 assessed as inhibition of [3H]-hypoxanthine incorporation; assay type: functional, organism-based
How it was run: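 In vitro culture of the K1 multidrug-resistant P. falciparum strain followed the Trager–Jensen method. Activity was scored by the Desjardins microculture radioisotope technique, reading [3H]-hypoxanthine uptake by the parasites. IC50 was taken as the concentration giving 50% reduction in parasite growth. Dihydroartemisinin served as the reference standard.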

[2] = tested on: KB; assay: Cytotoxicity against human KB cells by SRB assay; assay type: functional, cell-based
[3] = tested on: NCI-H187; assay: Cytotoxicity against human NCI-H187 cells by SRB assay; assay type: functional, cell-based
[4] = tested on: MCF7; assay: Cytotoxicity against human MCF7 cells by SRB assay; assay type: functional, cell-based
[5] = Plasmodium falciparum, K1, read-out: IC50
[6] = Homo sapiens, NCI-H187, read-out: IC50
[7] = Homo sapiens, MCF7, read-out: IC50

## C[C@H]1[C@@H](O)O[C@@H]2O[C@@]3(C)CC[C@H]4[C@H](C)CC[C@@H]1[C@@]24OO3 [ARTENIMOL]
[1]; [5]
  IC50: 0.004 µM

## COc1cccc2c1C(=O)c1c(O)c3c(c(O)c1C2=O)C[C@@](O)(C(=O)CO)C[C@@H]3O[C@H]1C[C@H](N)[C@H](O)[C@H](C)O1 [DOXORUBICIN]
[2]
  IC50: 0.33 µM
[3]; [6]
  IC50: 0.11 µM
[4]; [7]
  IC50: 2.29 µM

## CCC(C)CC(C)/C=C(C)/C=C/C(=O)[C@H]1C(=O)O[C@@]2(C)C(=O)C=C3C=C([C@H]4C(=O)C[C@H](O)C[C@@H]4C)OC=C3[C@@H]12 (some centres not stated) [LONGIROSTRERONEA]
[2]
  IC50: 1.04 µM
[3]; [6]
  IC50: 3.08 µM
[4]; [7]
  IC50: 0.24 µM
[1]; [5]
  IC50: 0.63 µM

## CCC(C)CC(C)/C=C(C)/C=C/C(=O)C1=C2C3=COC([C@H]4C(=O)C[C@H](O)C[C@@H]4C)=CC3=CC(=O)[C@@]2(C)OC1=O (some centres not stated) [LONGIROSTRERONE D]
[2]
  IC50: 6.38 µM
[3]; [6]
  IC50: 18.4 µM
[4]; [7]
  IC50: 38.2 µM
[1]
  IC50: Not Active

## CCC(C)CC(C)/C=C(C)/C=C/C(=O)C[C@H]1C2=COC([C@H]3C(=O)C[C@H](O)C[C@@H]3C)=CC2=CC(=O)[C@]1(C)O (some centres not stated) [LONGIROSTRERONEB]
[2]
  IC50: 1.52 µM
[3]; nci-h187
  IC50: Not Active
[4]; mcf7
  IC50: Not Active
[1]; [5]
  IC50: 3.73 µM

## CCC(C)CC(C)/C=C(C)/C=C/C(=O)[C@H]1C(=O)O[C@@]2(C)C(=O)C=C3C=C([C@H]4C(=O)C=CC[C@@H]4C)OC=C3[C@@H]12 (some centres not stated) [LONGIROSTRERONE C]
[2]
  IC50: 0.23 µM
[3]; nci-h187
  IC50: Not Active
[4]; mcf7
  IC50: Not Active
[1]; [5]
  IC50: 0.62 µM

## Cc1c2ccncc2c(C)c2c1[nH]c1ccccc12 [ELLIPTECINE]
[2]
  IC50: 1.25 µM
[3]; [6]
  IC50: 1.82 µM
